# Experimental data gathered from unrelated publications.
# Lines come from different studies, so protocols differ.
# Cell line: HepG2
# Observed: cell growth or viability
Compound,test,setting,endpoint,result
Cc1ccc2nc(-c3ccccc3Cl)[nH]c2c1,MTT,48 h,IC50,95.6 µM
COc1ccc(NC(=O)c2c(Nc3ccccc3)sc(C#N)c2NC(=O)CNc2ccc(C)cc2)cc1,SRB,"10 nM, 48 h",viability,88.3%
COc1ccc(/C=C2\SC(=S)N(CC(=O)Nc3ccccc3)C2=O)cc1,MTT,10 µM,inhibition,13.6%
CCOC(=O)c1ccc(N2C(N)=C(C#N)C3(C(=O)Nc4ccccc43)C(C#N)=C2O)cc1 (centres unmarked),MTT,"3.125 µM, 24 h",viability,69.3%
COc1ccc(NC(=O)c2c(Nc3ccccc3)sc(C#N)c2NC(=O)CNc2ccccc2[N+](=O)[O-])cc1,SRB,"10 nM, 48 h",viability,92.5%
CCOC(=O)c1ccc(-n2c(N)c(C#N)c(CC#N)c(C#N)c2=O)cc1,MTT,"50 µM, 24 h",viability,35.1%
COc1ccc(NCC(=O)Nc2c(C#N)sc(Nc3ccccc3)c2C(=O)Nc2ccc(OC)cc2)cc1,SRB,"0.1 µM, 48 h",viability,84.4%
CCn1cc(-c2nc(C)no2)c(=O)c2cc(F)c(N3CCOCC3)cc21,ATP luminescence,48 h,EC50,> 40 µM
O=C(CN1C(=O)/C(=C/c2ccc(O)cc2)SC1=S)Nc1ccccc1,MTT,10 µM,inhibition,31.6%
CC(=O)Nc1cccc(-n2c(=O)n(C3CC3)c(=O)c3c(Nc4ccc(I)cc4F)n(C)c(=O)c(C)c32)c1,resazurin,"1.56 nM, 72 h",viability,96.4%
Cc1ccc2nc(-c3ccc([N+](=O)[O-])cc3)n(Cc3ccc(Cl)cc3)c2c1,MTT,,IC50,5.53 µM
Cc1ccc(-c2cc(-c3ccc4oc(=O)cc(C)c4c3O)nc(N)n2)cc1,MTT,"128 µg/mL, 72 h",inhibition,27%
Cc1cc(Nc2ccc(C(=O)N/N=C/c3ccc(N(C)C)cc3)cc2)c2cccc(O)c2n1,MTT,20 µM,inhibition,40.8%
CCNC(=O)c1cn(CC)c2cc(N3CCC(C)CC3)c(F)cc2c1=O,ATP luminescence,48 h,EC50,> 40 µM
Cc1cc(=O)oc2ccc(-c3cc(-c4ccc(Cl)cc4)nc(N)n3)c(O)c12,MTT,"2 µg/mL, 72 h",inhibition,16%
CNC(=O)c1cc(Oc2ccc(NC(=O)Nc3ccc(Cl)c(C(F)(F)F)c3)cc2)ccn1,SRB,"100 µM, 48 h",viability,40.3%
O=C(N/N=C/c1cccn1CCCN1CCCC1)Nc1cc2c(Nc3ccc(F)c(Cl)c3)ncnc2cc1O[C@H]1CCOC1,MTT,72 h,IC50,0.67 µM
COc1ccc(NC(=O)c2c(Nc3ccccc3)sc(C(=O)NN=Cc3ccccc3)c2NC(C)=O)cc1,SRB,"1 µM, 48 h",viability,72%
Cc1cc(Nc2ccc(C(=O)N/N=C/c3nc4ccccc4[nH]3)cc2)c2cccc(O)c2n1,MTT,20 µM,inhibition,46.4%
COc1cccc(-c2nc3ccccc3[nH]2)c1,MTT,48 h,IC50,47.1 µM
COc1ccc(NC(=O)c2c(Nc3ccccc3)sc(C#N)c2NC(=O)CNc2ccccc2)cc1,SRB,"1 nM, 48 h",viability,102%
O=C(CN1C(=O)/C(=C/c2ccc(F)cc2)SC1=S)Nc1ccccc1,MTT,10 µM,inhibition,6.59%
CCOC(=O)c1ccc(-n2c(C)cc(/C=C/c3ccc(OC)cc3)c(C#N)c2=O)cc1,MTT,"3.125 µM, 24 h",viability,100%
CCn1cc(-c2nc(C)no2)c(=O)c2cc(F)c(N3CCN(C)CC3)cc21,ATP luminescence,48 h,EC50,> 40 µM
CCOC(=O)c1ccc(NC(=O)C2=C3C(=Nc4ccccc43)NC2=O)cc1,MTT,"3.125 µM, 24 h",viability,100%
Cc1ccc2nc(-c3ccco3)[nH]c2c1,MTT,48 h,IC50,> 100 µM
CCOC(=O)c1ccc(-n2c(C)cc(/C=C/c3ccc(OCC)cc3)c(C#N)c2=O)cc1,MTT,"3.125 µM, 24 h",viability,100%
Fc1ccc(-c2nc3ccccc3n2Cc2ccccc2)cc1,MTT,,IC50,45.9 µM
CCN(CC)C/C=N/NC(=O)Nc1cc2c(Nc3ccc(F)c(Cl)c3)ncnc2cc1OC,MTT,72 h,IC50,2.15 µM
CSc1ccc(-c2nc3ccc(C)cc3n2Cc2ccccc2)cc1,MTT,,IC50,17.7 µM
CCOC(=O)c1cn(CC)c2cc(N3CCC(Cc4ccccc4)CC3)c(F)cc2c1=O,ATP luminescence,48 h,EC50,> 40 µM
COc1cccc2c1C(=O)c1c(O)c3c(c(O)c1C2=O)C[C@@](O)(C(=O)CO)C[C@@H]3O[C@H]1C[C@H](N)[C@H](O)[C@H](C)O1,MTT,"100 µM, 24 h",viability,6.3%
Cc1ccc2nc(-c3c(F)cccc3Cl)[nH]c2c1,MTT,48 h,IC50,> 100 µM
CCOC(=O)c1ccc(-n2c(C)cc(C)c(C#N)c2=O)cc1,MTT,"50 µM, 24 h",viability,51.2%
COc1ccc(-c2nc3ccccc3[nH]2)cc1OC,MTT,48 h,IC50,44.1 µM
Cc1cc(=O)oc2ccc(-c3cc(-c4ccc(Br)cc4)nc(N)n3)c(O)c12,MTT,"32 µg/mL, 72 h",inhibition,8%
COc1ccc(NC(=O)c2c(Nc3ccccc3)sc(C(=O)NN=Cc3ccc(C)cc3)c2NC(C)=O)cc1,SRB,"100 µM, 48 h",viability,57.3%
O=C(CN1C(=O)/C(=C/C2CC2)SC1=S)Nc1ccccc1,MTT,10 µM,inhibition,11%
COc1ccc(-c2cc(-c3ccc4oc(=O)cc(C)c4c3O)nc(N)n2)cc1,MTT,"128 µg/mL, 72 h",inhibition,40%
COc1ccc(NC(=O)c2c(Nc3ccccc3)sc(C#N)c2NC(=O)CNc2ccc(O)cc2)cc1,SRB,"10 µM, 48 h",viability,61.6%
CCOC(=O)c1ccc(-n2c(-c3ccc(C)cc3)cc(-c3ccc(O)cc3)c(C#N)c2=O)cc1,MTT,"100 µM, 24 h",viability,18.3%
